Measurements published in ChEMBL document CHEMBL4229460, “Design and biological evaluation of novel hybrids of 1, 5-diarylpyrazole and Chrysin for selective COX-2 inhibition” (Bioorg Med Chem, 2018).

Columns and labels:
[1] = system: HeLa; test: Disruption of mitochondrial membrane potential in human HeLa cells assessed as collapse of the mitochondrial membrane potential at 10 uM after 12 hrs by JC1 staining based flow cytometry (reference value: 0.768%); assay type: functional
[2] = system: HeLa; test: Disruption of mitochondrial membrane potential in human HeLa cells assessed as intact mitochondrial membrane at 10 uM after 12 hrs by JC1 staining based flow cytometry (reference value: 99.2%); assay type: functional
[3] = system: A549; test: Antiproliferative activity against human A549 cells after 48 hrs by MTT assay; assay type: functional, cell-based; conditions: A549, 48 h
Method in brief: (§1)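 Cells kept in DMEM with 10% FBS, penicillin/streptomycin, 37 °C, 5% CO₂. Seeded at 5 × 10⁴ cells/well and allowed to adhere 12 h. Exposed to 0, 0.1, 1, 10 and 100 μM (final) for 48 h. Viability read by MTT reduction at OD 570 nm with 630 nm reference. IC50 reported as mean ± SD of three independent experiments.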

[4] = system: HeLa; test: Antiproliferative activity against human HeLa cells after 48 hrs by MTT assay; assay type: functional, cell-based
[5] = target: Prostaglandin G/H synthase 1 (Homo sapiens, UniProt P23219); test: Inhibition of COX1 (unknown origin) using arachidonic acid as substrate pretreated for 10 mins followed by substrate addition and measured after 2 mins by ELISA; assay type: ADME
Chain of Prostaglandin G/H synthase 1 (P23219 whole entry): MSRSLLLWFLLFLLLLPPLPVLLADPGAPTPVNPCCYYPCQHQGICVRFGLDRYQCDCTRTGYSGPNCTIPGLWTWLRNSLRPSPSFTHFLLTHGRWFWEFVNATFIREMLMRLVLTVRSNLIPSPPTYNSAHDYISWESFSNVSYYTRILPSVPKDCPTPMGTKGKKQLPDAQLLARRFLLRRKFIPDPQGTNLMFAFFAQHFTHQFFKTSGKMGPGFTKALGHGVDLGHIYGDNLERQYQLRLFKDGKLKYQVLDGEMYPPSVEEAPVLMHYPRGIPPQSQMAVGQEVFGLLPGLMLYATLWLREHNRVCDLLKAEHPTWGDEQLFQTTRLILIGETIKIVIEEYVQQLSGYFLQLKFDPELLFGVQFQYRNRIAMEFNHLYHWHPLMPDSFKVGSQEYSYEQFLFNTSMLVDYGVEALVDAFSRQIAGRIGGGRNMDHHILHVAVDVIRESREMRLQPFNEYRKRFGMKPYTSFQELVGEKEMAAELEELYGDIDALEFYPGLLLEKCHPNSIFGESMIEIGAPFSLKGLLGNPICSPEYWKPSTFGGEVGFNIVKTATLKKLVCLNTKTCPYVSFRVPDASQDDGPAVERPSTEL

[6] = system: HEK-293T; test: Cytotoxicity against human 293T cells after 48 hrs by MTT assay; assay type: cell-based
[7] = system: MCF7; test: Antiproliferative activity against human MCF7 cells after 48 hrs by MTT assay; assay type: functional, cell-based; conditions: MCF7, 48 h
[8] = system: B16-F10; test: Antiproliferative activity against mouse B16F10 cells after 48 hrs by MTT assay; assay type: functional, cell-based; conditions: B16-F10, 48 h; method in brief: as §1
[9] = target: T1, Prostaglandin G/H synthase 2 (Homo sapiens, UniProt P35354); test: Inhibition of COX2 (unknown origin) using arachidonic acid as substrate pretreated for 10 mins followed by substrate addition and measured after 2 mins by ELISA
T1 sequence (P35354 whole entry): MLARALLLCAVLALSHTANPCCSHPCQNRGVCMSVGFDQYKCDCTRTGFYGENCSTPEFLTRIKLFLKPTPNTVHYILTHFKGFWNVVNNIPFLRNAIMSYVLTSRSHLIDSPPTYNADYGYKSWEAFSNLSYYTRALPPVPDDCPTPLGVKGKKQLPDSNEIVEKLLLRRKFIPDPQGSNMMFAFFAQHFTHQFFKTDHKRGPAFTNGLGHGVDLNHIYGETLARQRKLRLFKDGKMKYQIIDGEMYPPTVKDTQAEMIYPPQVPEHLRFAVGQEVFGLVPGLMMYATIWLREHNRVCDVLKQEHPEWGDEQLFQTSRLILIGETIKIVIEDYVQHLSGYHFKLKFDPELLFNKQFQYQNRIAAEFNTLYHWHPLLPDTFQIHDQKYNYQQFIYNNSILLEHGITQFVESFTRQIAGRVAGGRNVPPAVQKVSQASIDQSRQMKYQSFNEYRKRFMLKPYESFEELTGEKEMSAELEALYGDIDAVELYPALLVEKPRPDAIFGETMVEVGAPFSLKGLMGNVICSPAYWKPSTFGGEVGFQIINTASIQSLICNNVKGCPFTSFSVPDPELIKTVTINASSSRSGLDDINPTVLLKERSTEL

[10] = species: Homo sapiens; test: Selectivity index, ratio of IC50 for COX1 (unknown origin) to ratio of IC50 for COX2 (unknown origin)
Method in brief: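 Enzyme ELISA kit: COX-1 or COX-2 preincubated with compound at 0, 1, 10 or 100 μM for 10 min at 37 °C in 0.1 M Tris-HCl pH 8.0, 5 mM EDTA, 2 mM phenol, 1 μM heme. Started with 100 μM arachidonic acid for 2 min at 37 °C, stopped with 1 M HCl. PGH₂ reduced by stannous chloride; PGF2α read by enzyme immunoassay at 450 nm. Index taken as the ratio of the COX IC50 values.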

| IC50 [3] | IC50 [4] | IC50 [5] | IC50 [7] | IC50 [8] | IC50 [9] | Ratio IC50 [10] | SMILES | Activity [1] | Activity [2] | IC50 [6] |
| --- | --- | --- | --- | --- | --- | --- | --- | --- | --- | --- |
| – | – | – | – | – | – | – | N#CC(C#N)=NNc1cccc(Cl)c1 [CARBONYL CYANIDE M-CHLOROPHENYLHYDRAZONE] | 40.5% | 59.5% | – |
| 5.07 µM | 4.32 µM | 29.7 µM | 6.21 µM | 7.44 µM | 5.02 µM | 5.92 | Cc1ccc(-n2nc(COC(=O)COc3cc(O)c4c(=O)cc(-c5ccccc5)oc4c3)cc2-c2ccc(C(F)(F)F)cc2)cc1 | – | – | 212 µM |
| > 100 µM | 1.65 µM | > 50 µM | 47 µM | 15.6 µM | 1.41 µM | > 35 | O=C(COc1cc(O)c2c(=O)cc(-c3ccccc3)oc2c1)OCc1cc(-c2ccc(Cl)cc2)n(-c2ccccc2)n1 | – | – | 227 µM |
| 3.58 µM | 6.67 µM | 43.2 µM | 8.48 µM | > 100 µM | 2.12 µM | 20.4 | O=C(COc1cc(O)c2c(=O)cc(-c3ccccc3)oc2c1)OCc1cc(-c2ccc(Br)cc2)n(-c2ccccc2)n1 | – | – | 316 µM |
| 12 µM | > 100 µM | > 50 µM | 3.82 µM | 6.24 µM | 2.54 µM | > 20 | O=C(COc1cc(O)c2c(=O)cc(-c3ccccc3)oc2c1)OCc1cc(-c2ccc(F)cc2)n(-c2ccccc2)n1 | – | – | 187 µM |
| > 100 µM | 1.95 µM | 39.1 µM | 10.8 µM | 2.85 µM | 1.36 µM | 28.7 | Cc1cccc(-c2cc(COC(=O)COc3cc(O)c4c(=O)cc(-c5ccccc5)oc4c3)nn2-c2ccccc2)c1 | – | – | 316 µM |
| 3.62 µM | 4.72 µM | 33.1 µM | 12.1 µM | 6.08 µM | 8.58 µM | 3.86 | O=C(COc1cc(O)c2c(=O)cc(-c3ccccc3)oc2c1)OCc1cc(-c2ccc(Cl)c(Cl)c2)n(-c2ccc(Cl)cc2)n1 | – | – | 268 µM |
| 4.71 µM | 1.75 µM | 44.8 µM | 32.9 µM | 7.86 µM | 4.43 µM | 10.1 | O=C(COc1cc(O)c2c(=O)cc(-c3ccccc3)oc2c1)OCc1cc(-c2cccc(Cl)c2)n(-c2ccccc2)n1 | – | – | 188 µM |
